Laboratory results: ChEMBL document CHEMBL4229530, “5-Adamantan thiadiazole-based thiazolidinones as antimicrobial agents. Design, synthesis, molecular docking and evaluation” (2018)
In brackets after ≈: the same amount, converted by molar mass.

Tests used:
Staphylococcus aureus [1] = test: Antibacterial activity against Staphylococcus aureus ATCC 6538 after 24 hrs by INT dye based microdilution assay; format: functional; conditions: ATCC 6538, 24 h
Method in brief: (§1)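 Broth microdilution in tryptic soy broth: overnight bacterial culture adjusted to 1×10^5 CFU/mL, 1.0×10^4 CFU per well; compounds dissolved in 5% DMSO, tested at 0.001-1.0 mg/ml; 24 h at 37°C. Streptomycin and ampicillin as positive controls, 5% DMSO as negative control; duplicate, repeated three times.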

Bacillus cereus = test: Antibacterial activity against Bacillus cereus after 24 hrs by INT dye based microdilution assay; format: functional; method in brief: as §1
Listeria monocytogenes [2] = test: Antibacterial activity against Listeria monocytogenes NCTC 7973 after 24 hrs by INT dye based microdilution assay; format: functional; conditions: NCTC 7973, 24 h; method in brief: as §1
Micrococcus flavus = test: Antibacterial activity against Micrococcus flavus ATCC 10240 after 24 hrs by INT dye based microdilution assay; format: functional; conditions: ATCC 10240, 24 h; method in brief: as §1
Salmonella typhimurium = test: Antibacterial activity against Salmonella typhimurium ATCC 13311 after 24 hrs by INT dye based microdilution assay; format: functional, Salmonella enterica subsp. enterica serovar Typhimurium; conditions: Salmonella enterica, ATCC 13311, 24 h; method in brief: as §1
Enterobacter cloacae = test: Antibacterial activity against Enterobacter cloacae after 24 hrs by INT dye based microdilution assay; format: functional; method in brief: as §1
Pseudomonas aeruginosa [3] = test: Antibacterial activity against Pseudomonas aeruginosa ATCC 27853 after 24 hrs by INT dye based microdilution assay; format: functional; conditions: ATCC 27853, 24 h; method in brief: as §1
Escherichia coli [4] = test: Antibacterial activity against Escherichia coli ATCC 35210 after 24 hrs by INT dye based microdilution assay; format: functional; conditions: ATCC 35210, 24 h; method in brief: as §1
Aspergillus fumigatus = test: Antifungal activity against Aspergillus fumigatus isolate 1022 after 72 hrs by serial dilution assay; format: functional; conditions: isolate 1022, 72 h
Method in brief: (§2)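 Modified microdilution: fungal spores washed off malt agar with sterile 0.85% saline plus 0.1% Tween 80, adjusted to about 1.0×10^5 per 100 µL well. Compounds in 5% DMSO (0.001-1.0 mg/ml) in malt broth; 72 h at 28°C on rotary shaker (160 rpm). MIC is lowest concentration without visible growth under binocular microscope. Bifonazole and ketoconazole controls (1-3500 µg/mL); three independent experiments in duplicate.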

Aspergillus versicolor = test: Antifungal activity against Aspergillus versicolor ATCC 11730 after 72 hrs by serial dilution assay; format: functional; conditions: ATCC 11730, 72 h; method in brief: as §2
Aspergillus ochraceus = test: Antifungal activity against Aspergillus ochraceus ATCC 12066 after 72 hrs by serial dilution assay; format: functional; conditions: ATCC 12066, 72 h; method in brief: as §2
Aspergillus niger = test: Antifungal activity against Aspergillus niger ATCC 6275 after 72 hrs by serial dilution assay; format: functional; conditions: ATCC 6275, 72 h; method in brief: as §2
Trichoderma viride = test: Antifungal activity against Trichoderma viride IAM 5061 after 72 hrs by serial dilution assay; format: functional; conditions: IAM 5061, 72 h; method in brief: as §2
Talaromyces funiculosus = test: Antifungal activity against Penicillium funiculosum ATCC 36839 after 72 hrs by serial dilution assay; format: functional; conditions: ATCC 36839, 72 h; method in brief: as §2
Penicillium ochrochloron = test: Antifungal activity against Penicillium ochrochloron ATCC 9112 after 72 hrs by serial dilution assay; format: functional; conditions: ATCC 9112, 72 h; method in brief: as §2
Candida albicans = test: Antifungal activity against Candida albicans after 72 hrs by serial dilution assay; format: functional; method in brief: as §2
Penicillium verrucosum = test: Antifungal activity against Penicillium cyclopium var verucosum after 72 hrs by serial dilution assay; format: functional; method in brief: as §2
Listeria monocytogenes [5] = test: Potency index, ratio of ampicillin MIC to compound MIC for antibacterial activity against Listeria monocytogenes NCTC 7973; format: functional
Listeria monocytogenes [6] = test: Potency index, ratio of streptomycin MIC to compound MIC for antibacterial activity against Listeria monocytogenes NCTC 7973; format: functional
Staphylococcus aureus [7] = test: Antibacterial activity against methicillin-resistant Staphylococcus aureus after 24 hrs by INT dye based microdilution assay; format: functional
Method in brief: (§3)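 Broth microdilution in tryptic soy broth. Overnight culture adjusted to 1×10^5 CFU/mL, giving 1.0×10^4 CFU per well. Compounds dissolved in 5% DMSO and tested at 0.001-1.0 mg/ml. Plates incubated 24 h at 37°C. INT (0.2 mg/mL) then added, with 30 min at 37°C. Duplicate, repeated three times.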

Pseudomonas aeruginosa [8] = test: Antibacterial activity against drug-resistant Pseudomonas aeruginosa after 24 hrs by INT dye based microdilution assay; format: functional; method in brief: as §3
Escherichia coli [9] = test: Antibacterial activity against drug-resistant Escherichia coli after 24 hrs by INT dye based microdilution assay; format: functional; method in brief: as §3

SMILES	MIC (Staphylococcus aureus [1])	MIC (Bacillus cereus)	MIC (Listeria monocytogenes [2])	MIC (Micrococcus flavus)	MIC (Salmonella typhimurium)	MIC (Enterobacter cloacae)	MIC (Pseudomonas aeruginosa [3])	MIC (Escherichia coli [4])	MIC (Aspergillus fumigatus)	MIC (Aspergillus versicolor)	MIC (Aspergillus ochraceus)	MIC (Aspergillus niger)	MIC (Trichoderma viride)	MIC (Talaromyces funiculosus)	MIC (Penicillium ochrochloron)	MIC (Candida albicans)	MIC (Penicillium verrucosum)	also measured
O=C1N/C(=N\c2nnc(C34CC5CC(CC(C5)C3)C4)s2)S/C1=C/c1ccc(Cl)cc1	0.137 µM (≈ 0.0626 µg/mL)	137 µM (≈ 62.6 µg/mL)	274 µM (≈ 125 µg/mL)	328 µM (≈ 150 µg/mL)	33 µM (≈ 15.1 µg/mL)	137 µM (≈ 62.6 µg/mL)	33 µM (≈ 15.1 µg/mL)	0.274 µM (≈ 0.125 µg/mL)	137 µM (≈ 62.6 µg/mL)	68 µM (≈ 31.1 µg/mL)	68 µM (≈ 31.1 µg/mL)	137 µM (≈ 62.6 µg/mL)	68 µM (≈ 31.1 µg/mL)	137 µM (≈ 62.6 µg/mL)	137 µM (≈ 62.6 µg/mL)	274 µM (≈ 125 µg/mL)	–	–
O=C1N/C(=N\c2nnc(C34CC5CC(CC(C5)C3)C4)s2)S/C1=C/c1cccc(Cl)c1	0.088 µM (≈ 0.0402 µg/mL)	66 µM (≈ 30.2 µg/mL)	137 µM (≈ 62.6 µg/mL)	66 µM (≈ 30.2 µg/mL)	66 µM (≈ 30.2 µg/mL)	137 µM (≈ 62.6 µg/mL)	66 µM (≈ 30.2 µg/mL)	0.066 µM (≈ 0.0302 µg/mL)	137 µM (≈ 62.6 µg/mL)	68 µM (≈ 31.1 µg/mL)	68 µM (≈ 31.1 µg/mL)	137 µM (≈ 62.6 µg/mL)	68 µM (≈ 31.1 µg/mL)	137 µM (≈ 62.6 µg/mL)	68 µM (≈ 31.1 µg/mL)	274 µM (≈ 125 µg/mL)	–	–
CC(=O)N1CCN(c2ccc(OCC3COC(Cn4ccnc4)(c4ccc(Cl)cc4Cl)O3)cc2)CC1 (configuration not stated) [KETOCONAZOLE]	–	–	–	–	–	–	–	–	380 µM (≈ 202 µg/mL)	2850 µM (≈ 1510 µg/mL)	380 µM (≈ 202 µg/mL)	380 µM (≈ 202 µg/mL)	4750 µM (≈ 2520 µg/mL)	380 µM (≈ 202 µg/mL)	3800 µM (≈ 2020 µg/mL)	376 µM (≈ 200 µg/mL)	0.376 µM (≈ 0.2 µg/mL)	–
c1ccc(-c2ccc(C(c3ccccc3)n3ccnc3)cc2)cc1 (configuration not stated) [BIFONAZOLE]	–	–	–	–	–	–	–	–	480 µM (≈ 149 µg/mL)	480 µM (≈ 149 µg/mL)	480 µM (≈ 149 µg/mL)	480 µM (≈ 149 µg/mL)	640 µM (≈ 199 µg/mL)	640 µM (≈ 199 µg/mL)	480 µM (≈ 149 µg/mL)	322 µM (≈ 99.9 µg/mL)	0.322 µM (≈ 0.0999 µg/mL)	–
O=C1N/C(=N\c2nnc(C34CC5CC(CC(C5)C3)C4)s2)S/C1=C/c1cccc([N+](=O)[O-])c1	0.0418 µM (≈ 0.0195 µg/mL)	21.4 µM (≈ 10 µg/mL)	17 µM (≈ 7.95 µg/mL)	41.8 µM (≈ 19.5 µg/mL)	21.4 µM (≈ 10 µg/mL)	41.8 µM (≈ 19.5 µg/mL)	21.4 µM (≈ 10 µg/mL)	0.0418 µM (≈ 0.0195 µg/mL)	107 µM (≈ 50 µg/mL)	107 µM (≈ 50 µg/mL)	107 µM (≈ 50 µg/mL)	214 µM (≈ 100 µg/mL)	53.5 µM (≈ 25 µg/mL)	107 µM (≈ 50 µg/mL)	214 µM (≈ 100 µg/mL)	–	0.107 µM (≈ 0.05 µg/mL)	Ratio (Listeria monocytogenes [5]): 29; Ratio (Listeria monocytogenes [6]): 20; MIC (Staphylococcus aureus [7]): 0.107 µM (≈ 0.05 µg/mL); MIC (Pseudomonas aeruginosa [8]): 53.5 µM (≈ 25 µg/mL); MIC (Escherichia coli [9]): 0.0535 µM (≈ 0.025 µg/mL)
O=C1N/C(=N\c2nnc(C34CC5CC(CC(C5)C3)C4)s2)S/C1=C/c1ccc(O)cc1	0.068 µM (≈ 0.0298 µg/mL)	34 µM (≈ 14.9 µg/mL)	284 µM (≈ 125 µg/mL)	142 µM (≈ 62.3 µg/mL)	34 µM (≈ 14.9 µg/mL)	34 µM (≈ 14.9 µg/mL)	34 µM (≈ 14.9 µg/mL)	0.091 µM (≈ 0.0399 µg/mL)	142 µM (≈ 62.3 µg/mL)	71 µM (≈ 31.1 µg/mL)	71 µM (≈ 31.1 µg/mL)	142 µM (≈ 62.3 µg/mL)	71 µM (≈ 31.1 µg/mL)	71 µM (≈ 31.1 µg/mL)	142 µM (≈ 62.3 µg/mL)	284 µM (≈ 125 µg/mL)	–	–
